Source: PubChem
TNF necrop inh: inhibitors of TNF-alpha triggered necroptosis, primary screen, cell-based, Jurkat FADD-/-, single concentration | Jurkat FADD-/- TNF necroptosis rescue, ATP luminescence, 24 h; 0 = TNF only, 100 = no-TNF cells | activation (protection from cell death), % at 10 µM | 220,000 tested, 0.068% active | AID 463075, 2010;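 active = activation, meaning protection from cell death, of at least 50% relative to plate controls; inactive = activation below 50%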;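 note: necroptosis triggered by 40 ng/mL TNF-alpha added together with compound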
Wee1 degr inh: Wee1 degradation inhibitors, primary screen, cell-based, HeLa, Wee1K328M-luciferase, luminescence. Wee1-like protein kinase (Homo sapiens), P30291. HeLa Luc-Wee1K328M stability; 100% = proteasome inhibitor MG132 effect. reporter increase, % at 5 µM. 220,000 tested, 1.2% active. AID 1321, 2008;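 active = activation above the mean of all tested compounds plus 3 SD, set per screening run, cut at about 8.8% in these data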;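 note: cells exposed to compound for 20 h before luminescence read; 0% = DMSO alone and 100% = MG132 at 30 µM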
Target sequence (P30291 whole entry K328M): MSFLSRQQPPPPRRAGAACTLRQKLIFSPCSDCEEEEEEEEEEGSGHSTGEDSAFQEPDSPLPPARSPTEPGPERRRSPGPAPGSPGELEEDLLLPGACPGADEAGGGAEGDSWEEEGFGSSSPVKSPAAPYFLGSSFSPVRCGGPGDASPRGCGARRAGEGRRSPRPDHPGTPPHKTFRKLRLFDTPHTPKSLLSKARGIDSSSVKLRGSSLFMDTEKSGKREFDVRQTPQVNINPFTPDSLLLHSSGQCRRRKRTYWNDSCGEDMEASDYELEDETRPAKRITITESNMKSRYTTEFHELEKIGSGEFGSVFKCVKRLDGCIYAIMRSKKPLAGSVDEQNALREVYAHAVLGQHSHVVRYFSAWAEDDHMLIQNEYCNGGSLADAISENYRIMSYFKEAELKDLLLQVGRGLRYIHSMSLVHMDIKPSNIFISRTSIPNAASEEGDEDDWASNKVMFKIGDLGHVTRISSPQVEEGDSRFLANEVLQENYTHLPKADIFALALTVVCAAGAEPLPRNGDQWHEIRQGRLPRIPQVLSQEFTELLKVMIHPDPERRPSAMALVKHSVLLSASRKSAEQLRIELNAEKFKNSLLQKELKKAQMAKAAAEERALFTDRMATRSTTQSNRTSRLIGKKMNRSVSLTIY
zVAD death inh: inhibitors of zVAD-triggered necroptosis, primary screen, L929 cells. L929 zVAD necroptosis rescue, ATP luminescence, 24 h; with zVAD 60 µM. viability rescue, % at 10 µM. 220,000 tested, 0.38% active. AID 1377, 2008;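 active = activation, scaled between plate controls, above about 75%, limit read from the data; inactive = activation under that limit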;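 note: 0% = zVAD with DMSO and 100% = DMSO alone without zVAD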
Pf gamet viab: late stage P. falciparum gametocyte viability inhibitors, primary screen, ATP luminescence, HTS | P. falciparum stage V gametocytes, 24 h | inhibition, % at 10.9 µM | 150,000 tested, 0.065% active;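 active = inhibition above the mean plus 3 SD of compounds within the control limits, set per campaign, cut at about 38% in these data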;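 note: 0% = DMSO wells and 100% = medium only without gametocytes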
Mdm2 ligase inh: MDM2-luciferase reporter signal enhancers, primary screen, MDM2 E3 ligase inhibitor project, cell-based, luminescence, 1536-well; E3 ubiquitin-protein ligase Mdm2 (Homo sapiens), Q00987; cell-based MDM2 ubiquitination luciferase reporter, 2 h; 0 = plate control, 100 = twice control, blank-subtracted; signal enhancement, % at 5 µM; 210,000 tested, 0.11% active; AID 1230, 2008;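 active = signal enhancement of 30% or more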;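 note: luminescence tracks abundance of the self-degrading MDM2-luciferase fusion protein; higher signal means inhibition of MDM2 E3 ligase activity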
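Material: stable MDM2–luciferase fusion reporter cells / Quantity: 2000 cells/well / Dosing: single 5 µM compound dose, 0.2% final DMSO / Buffer or medium: DMEM / Schedule: 4 h cell settling then 2 h compound exposure, 37 °C / Detection: luminescence with SteadyLite reagent, 15 min at room temperature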
Wee1 degr conf: Wee1 degradation inhibitors, confirmation, cell-based, HeLa, Wee1K328M-luciferase, luminescence, triplicate; shares compounds with Wee1 degr inh; HeLa Luc-Wee1K328M degradation; vehicle 0%, proteasome-blocked wells 100%; activation, % at 5 µM; 1,100 tested, 4% active; in the data active = activation above about 8.9%
zVAD death conf: inhibitors of zVAD-triggered necroptosis in L929, confirmation, L929 cells, duplicate runs; activation (protection from necroptosis), % at 10 µM; shares compounds with zVAD death inh; 760 tested, 16% active; L929 zVAD-induced necroptosis rescue, ATP luminescence, 24 h;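 active = mean protection from necroptosis of at least 50% over duplicate tests; inactive = mean protection below 50%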;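 note: 0% = cells with zVAD alone and 100% = vehicle cells without zVAD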
Numbers without * were called inactive; nt = not tested or not shown. Hits are enriched below; roughly 1.6% of the tested compounds scored in any of these assays.

SMILES	TNF necrop inh	Wee1 degr inh	zVAD death inh	Pf gamet viab	Mdm2 ligase inh	Wee1 degr conf	others
O=C(CSc1nnc(-c2ccncc2)o1)N1CCCCCC1	0	13*	76*	-10	2	5	zVAD death conf=0
C(=N\Nc1nc2ccccc2[nH]1)/c1ccc2c(c1)OCCO2	3	11*	82*	1	-32	0	zVAD death conf=7
CCCC(=O)n1nc(-c2cccnc2)nc1NCc1ccc(OC)cc1	3	-3	80*	10	-3	nt	zVAD death conf=0
O=C(Nc1ccccc1)Nc1nccs1	7	-2	85*	-48	-9	nt	zVAD death conf=8
O=c1[nH]c2ccccc2nc1/C=C/c1ccc(O)cc1	-6	11*	81*	-9	-10	6	zVAD death conf=82*
COc1cc(O)c(C(C)=O)cc1OC	-2	11*	0	nt	-1	1
Cc1ccc(C(=O)NNC(=S)NC(=O)COc2ccccc2)cc1	-4	14*	-1	-13	-5	3
COc1ccc(CN=Cc2c(O)[nH]c3ccccc23)cc1	0	0	4	nt	-11	nt
COc1ccc(NC(=O)/C=C2\SC(=O)NC2=O)cc1	0	15*	0	nt	-3	3
NC(=O)COc1ccc2oc(-c3ccccc3)cc(=O)c2c1	-2	14*	81*	-9	-90	4	zVAD death conf=26
Cc1ccc(-c2nnn(CC(=O)N3CCCCC3)n2)c(-n2cnnn2)c1	1	0	1	nt	-17	nt
CCCC(=O)Nc1nc2ccc(OCC)cc2s1	1	-1	66	nt	-9	nt
COc1ccc(OC)c(C2SCCN2S(C)(=O)=O)c1 (centres undefined)	0	-1	0	22	1	nt
CCN(CC)C(=O)C1CCCN(Cc2ccc(F)c(F)c2)C1 (centres undefined)	2	-3	1	nt	-3	nt
CC(=O)N1CCC(Nc2ccc(C)cc2)CC1	1	-1	0	nt	-1	nt
COC(=O)c1ccccc1NC(=O)C1CCCC1	-2	1	0	-1	-9	nt
COc1ccc(NC(=O)Nc2ccc(OC)cc2)cc1	1	-1	11	nt	-17	nt
CCn1nccc1C(=O)Nc1nccs1	4	-2	85*	nt	-9	nt	zVAD death conf=37
C(=N\Nc1nc2ccccc2s1)/c1ccco1	17	12*	94*	nt	-1	3	zVAD death conf=49
O=c1[nH]c2ccccc2nc1N1CCOCC1	-1	2	1	nt	0	nt
CCOC(=O)C1CCN(S(=O)(=O)c2ccc(NC(C)=O)c(Cl)c2)CC1	-1	11*	0	-13	-10	1
Cn1c(CCc2ccc(N)cc2)nc2ccccc21	-1	18*	0	-12	-26	4
COc1cccc(C(=O)Nc2ccc(S(=O)(=O)Nc3nccc(C)n3)cc2)c1	1	-1	0	-21	22	nt
Cc1ccc(N2CC(C(=O)N/N=C/c3sccc3C)CC2=O)cc1 (centres undefined)	3	0	1	nt	-9	nt
O=c1cc(/C=C/c2ccccc2)oc2c1ccc1ccccc12	1	11*	2	7	-1	7
SMILES	TNF necrop inh	Wee1 degr inh	zVAD death inh	Pf gamet viab	Mdm2 ligase inh	Wee1 degr conf	others
Cc1cc(=O)oc2cc(OCC(O)CN3CCN(c4ccccc4)CC3)ccc12 (centres undefined)	-2	-2	0	nt	-10	nt
CCOC(=O)c1nn(-c2ccccc2)c2nc(-c3ccc(OC)cc3)c(C#N)c(=O)n12	0	1	2	-15	-6	nt
O=C(Cn1c(=O)sc2ccccc21)Nc1ccccc1	2	-1	0	nt	-6	nt
Cc1ccc(NC(=O)Nc2cccnc2)cc1NC(=O)Nc1cccnc1	-11	0	77*	nt	-28	nt	zVAD death conf=6
CCn1nnnc1SCC(=O)NCc1cccs1	1	-4	0	-14	-15	nt
CC(C)/C=C/C(=O)N1CCC(N2CCC(C(=O)N3CCOCC3)CC2)CC1	1	-3	0	3	-8	nt
Nc1nnc(SCC(=O)OCC(=O)c2ccccc2Br)s1	1	-2	0	2	-35	nt
COC(=O)c1ccc(COc2ncnc3sccc23)cc1	3	1	1	16	-5	nt
CCOc1cc(-c2cc(-c3ccc(C)cc3)nc(N)c2C#N)ccc1O	-8	-1	0	-4	-33	nt
Nc1nc(C23CC4CC(CC(Cl)(C4)C2)C3)cs1	1	0	3	10	-10	nt
Cc1ccc(Nc2cc(C)nn2-c2nc(C)cc(=O)[nH]2)cc1	9	129*	78*	nt	-12	123*	zVAD death conf=53*
CN(Cc1cc2ccccc2[nH]c1=O)S(C)(=O)=O	2	13*	0	5	-2	-1
Cc1nn(C)c(C)c1NC(=O)c1ccc(Br)o1	1	5	1	13	11	nt
Nc1ccccc1C(=O)N/N=C1/C2CN3CCN(C2)CC1(Cc1ccccc1)C3	-1	13*	-1	24	-12	0
COc1ccc(N(CC(O)CN2C(=O)NC(C)(C)C2=O)S(=O)(=O)c2ccc(C)cc2)cc1 (centres undefined)	-1	-2	0	-31	0	nt
NS(=O)(=O)c1ccc(NC(=S)NCCc2ccccc2)cc1	1	3	2	11	-5	nt
COc1cc(/C=N/Nc2ccccn2)ccc1O	43	1	87*	-3	-12	nt	zVAD death conf=75*
CC(C)=CCc1c(O)ccc2c1OC(c1ccc(O)c(O)c1)CC2=O (centres undefined)	-1	33*	11	nt	-19	2
COC(=O)c1cc(NC(=O)c2cc(-c3ccc(C(F)(F)F)cc3)oc2C(F)(F)F)ccc1N1CCOCC1	2	0	2	-5	-5	nt
